Reference: ChEMBL document CHEMBL2331168, “Anticonvulsant evaluation of aminoalkanol derivatives of 2- and 4-methylxanthone” (Bioorg Med Chem, 2013)
The source made the active and inactive calls.

Key:
Mus musculus [1] = assay: Neurotoxicity in albino mouse assessed as minimal motor impairment at 30 mg/kg, ip after 4 hrs by rotorod test; type: toxicity, organism-based; design: dose 30 mg/kg, route intraperitoneal; details: in vivo
Summary of the method: (§1)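 Male albino mice (Carworth Farms No. 1) were dosed ip with suspensions in 0.5% methylcellulose and put on a 1 in. knurled rod rotating at 6 rpm at set times after dosing. Neurotoxicity meant failure to stay on the rod for at least 1 min in each of three trials. Scored as impaired/tested.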

Mus musculus [2] = assay: Neurotoxicity in albino mouse assessed as minimal motor impairment at 30 mg/kg, ip after 0.5 hrs by rotorod test; type: toxicity, organism-based; design: dose 30 mg/kg, route intraperitoneal; details: in vivo; summary of the method: as §1
Mus musculus [3] = assay: Anticonvulsant activity in albino mouse assessed as protection against subcutaneous pentetrazole-induced seizures at 300 mg/kg, ip after 4 hrs; type: functional, organism-based; design: dose 300 mg/kg
Summary of the method: (§2)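 Male albino mice (Carworth Farms No. 1) received compound ip in 0.5% methylcellulose, then pentetrazole 85 mg/kg sc in 0.9% NaCl at 0.5 or 4 h. Mice were watched for at least 30 min. Protection meant no threshold seizure, defined as a single clonic spasm lasting at least 5 s. Scored as protected/tested.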

Mus musculus [4] = species on record: Mus musculus; assay: Protective index, ratio TD50 for albino mouse to ED50 for albino mouse by maximal electroshock-induced seizure test after 0.5 hrs; type: functional
Summary of the method: (§3)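 Protective index was calculated as mouse ip TD50 (rotorod) divided by mouse ip MES ED50, both obtained by quantitative dose-response testing at the stated post-dose time.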

Mus musculus [5] = assay: Anticonvulsant activity in albino mouse assessed as protection against subcutaneous pentetrazole-induced seizures at 300 mg/kg, ip after 0.5 hrs; type: functional, organism-based; design: dose 300 mg/kg; summary of the method: as §2
Mus musculus [6] = assay: Anticonvulsant activity in albino mouse assessed as protection against maximal electroshock-induced seizures at 30 mg/kg, ip after 4 hrs; type: functional, organism-based; design: dose 30 mg/kg
Summary of the method: (§4)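 Male albino mice (Carworth Farms No. 1) were given the compound ip as a suspension in 0.5% methylcellulose at 3–300 mg/kg. MES testing was at 0.5 and 4 h, sometimes also at 0.25 and 1 h. Current was 60 Hz, 50 mA, 0.2 s via corneal electrodes, with saline eye drops. Protection meant no hindlimb tonic extension, scored as protected/tested.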

Mus musculus [7] = assay: Neurotoxicity in albino mouse assessed as minimal motor impairment at 100 mg/kg, ip after 0.5 hrs by rotorod test; type: toxicity, organism-based; design: dose 100 mg/kg, route intraperitoneal; details: in vivo; summary of the method: as §1
Mus musculus [8] = assay: Anticonvulsant activity in albino mouse assessed as protection against subcutaneous pentetrazole-induced seizures at 30 mg/kg, ip after 4 hrs; type: functional, organism-based; design: dose 30 mg/kg; summary of the method: as §2
Mus musculus [9] = assay: Anticonvulsant activity in albino mouse assessed as protection against maximal electroshock-induced seizures at 30 mg/kg, ip after 0.5 hrs; type: functional, organism-based; design: dose 30 mg/kg; summary of the method: as §4
Rattus norvegicus [10] = assay: Neurotoxicity in Sprague-Dawley rat assessed as minimal motor impairment at 30 mg/kg, po after 4 hrs by rotorod test; details: in vivo
Mus musculus [11] = assay: Anticonvulsant activity in albino mouse assessed as protection against subcutaneous pentetrazole-induced seizures at 30 mg/kg, ip after 0.5 hrs; type: functional, organism-based; design: dose 30 mg/kg; summary of the method: as §2
Rattus norvegicus [12] = assay: Neurotoxicity in Sprague-Dawley rat assessed as minimal motor impairment at 30 mg/kg, po after 0.5 hrs by rotorod test; details: in vivo
Mus musculus [13] = assay: Neurotoxicity in albino mouse assessed as minimal motor impairment at 100 mg/kg, ip after 4 hrs by rotorod test; type: toxicity, organism-based; design: dose 100 mg/kg, route intraperitoneal; details: in vivo; summary of the method: as §1
Mus musculus [14] = assay: Anticonvulsant activity in albino mouse assessed as protection against maximal electroshock-induced seizures at 300 mg/kg, ip after 4 hrs; type: functional, organism-based; design: dose 300 mg/kg; summary of the method: as §4
Mus musculus [15] = assay: Anticonvulsant activity in albino mouse assessed as protection against maximal electroshock-induced seizures at 100 mg/kg, ip after 0.5 hrs; type: functional, organism-based; design: dose 100 mg/kg; summary of the method: as §4
Mus musculus [16] = assay: Anticonvulsant activity in albino mouse assessed as protection against maximal electroshock-induced seizures at 300 mg/kg, ip after 0.5 hrs; type: functional, organism-based; design: dose 300 mg/kg; summary of the method: as §4
Mus musculus [17] = assay: Anticonvulsant activity in ip dosed albino mouse assessed as protection against maximal electroshock-induced seizures after 0.5 hrs; type: functional
Summary of the method: (§5)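 ED50, with 95% confidence intervals, was the ip dose protecting 50% of mice in the MES test. It was measured at the stated post-dose time in male albino mice given suspensions in 0.5% methylcellulose. MES used 60 Hz, 50 mA, 0.2 s corneal stimulation, and the endpoint was abolition of hindlimb tonic extension.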

Rattus norvegicus [18] = assay: Neurotoxicity in Sprague-Dawley rat assessed as minimal motor impairment at 30 mg/kg, po after 1 hr by rotorod test; details: in vivo
[19] = Neurotoxicity in ip dosed albino mouse assessed as minimal motor impairment after 1 hr by rotorod test; type: toxicity, organism-based; details: in vivo
Summary of the method: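 TD50, with 95% confidence intervals, was the ip dose causing neurotoxicity in 50% of male albino mice. Deficit was judged on the rotorod: a 1 in. knurled rod at 6 rpm, where failure to hold on for 1 min in each of three trials counted as deficit. Read at the stated time after dosing.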

Mus musculus [20] = assay: Anticonvulsant activity in ip dosed albino mouse assessed as protection against subcutaneous pentetrazole-induced seizures after 0.5 hrs; type: functional
Rattus norvegicus [21] = assay: Neurotoxicity in Sprague-Dawley rat assessed as minimal motor impairment at 30 mg/kg, po after 2 hrs by rotorod test; details: in vivo
Mus musculus [22] = assay: Protective index, ratio TD50 for albino mouse to ED50 for albino mouse by subcutaneous pentetrazole-induced seizure test after 0.5 hrs; type: functional
Mus musculus [23] = assay: Anticonvulsant activity in albino mouse assessed as protection against subcutaneous pentetrazole-induced seizures at 100 mg/kg, ip after 4 hrs; type: functional, organism-based; design: dose 100 mg/kg; summary of the method: as §2
Mus musculus [24] = assay: Anticonvulsant activity in albino mouse assessed as protection against maximal electroshock-induced seizures at 100 mg/kg, ip after 4 hrs; type: functional, organism-based; design: dose 100 mg/kg; summary of the method: as §4
Rattus norvegicus [25] = assay: Anticonvulsant activity in Sprague-Dawley rat assessed as protection against maximal electroshock-induced seizures at 30 mg/kg, po after 1 hr; type: functional, organism-based; design: dose 30 mg/kg
Summary of the method: (§6)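 Male Sprague-Dawley rats dosed orally at 30 mg/kg and tested at 0.25, 0.5, 1, 2 and 4 h. Seizures were induced by 60 Hz alternating current at 150 mA for 0.2 s through corneal electrodes, after a drop of 0.9% NaCl in each eye. Protection meant abolition of hindlimb tonic extension. Reported as protected/tested, usually 4 rats per time point.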

Mus musculus [26] = assay: Anticonvulsant activity in albino mouse assessed as protection against subcutaneous pentetrazole-induced seizures at 100 mg/kg, ip after 0.5 hrs; type: functional, organism-based; design: dose 100 mg/kg; summary of the method: as §2
Rattus norvegicus [27] = assay: Neurotoxicity in Sprague-Dawley rat assessed as minimal motor impairment at 30 mg/kg, po after 0.25 hrs by rotorod test; details: in vivo
Mus musculus [28] = species on record: Mus musculus; assay: Protective index, ratio TD50 for albino mouse to ED50 for albino mouse by maximal electroshock-induced seizure test after 1 hr; type: functional; summary of the method: as §3
Rattus norvegicus [29] = assay: Anticonvulsant activity in Sprague-Dawley rat assessed as protection against maximal electroshock-induced seizures at 30 mg/kg, po after 0.5 hrs; type: functional, organism-based; design: dose 30 mg/kg; summary of the method: as §6
Mus musculus [30] = assay: Anticonvulsant activity in ip dosed albino mouse assessed as protection against maximal electroshock-induced seizures after 1 hr; type: functional; summary of the method: as §5
Rattus norvegicus [31] = assay: Anticonvulsant activity in Sprague-Dawley rat assessed as protection against maximal electroshock-induced seizures at 30 mg/kg, po after 0.25 hrs; type: functional, organism-based; design: dose 30 mg/kg; summary of the method: as §6
Mus musculus [32] = assay: Neurotoxicity in albino mouse assessed as minimal motor impairment at 300 mg/kg, ip after 4 hrs by rotorod test; type: toxicity, organism-based; design: dose 300 mg/kg, route intraperitoneal; details: in vivo; summary of the method: as §1
Mus musculus [33] = assay: Protective index, ratio TD50 for albino mouse to ED50 for albino mouse by subcutaneous pentetrazole-induced seizure test after 1 hr; type: functional
Rattus norvegicus [34] = assay: Anticonvulsant activity in Sprague-Dawley rat assessed as protection against maximal electroshock-induced seizures at 30 mg/kg, po after 2 hrs; type: functional, organism-based; design: dose 30 mg/kg; summary of the method: as §6
Mus musculus [35] = assay: Anticonvulsant activity in ip dosed albino mouse assessed as protection against subcutaneous pentetrazole-induced seizures after 1 hr; type: functional
Rattus norvegicus [36] = assay: Anticonvulsant activity in Sprague-Dawley rat assessed as protection against maximal electroshock-induced seizures at 30 mg/kg, po after 4 hrs; type: functional, organism-based; design: dose 30 mg/kg; summary of the method: as §6
Mus musculus [37] = assay: Neurotoxicity in albino mouse assessed as minimal motor impairment at 300 mg/kg, ip after 0.5 hrs by rotorod test; type: toxicity, organism-based; design: dose 300 mg/kg, route intraperitoneal; details: in vivo; summary of the method: as §1

Compound: CCC(CO)NCc1ccc2oc3cc(OC)ccc3c(=O)c2c1 (racemic)
- Activity (Mus musculus [1]): Non-toxic
- Activity (Mus musculus [2]): Non-toxic
- Activity (Mus musculus [3]): inactive
- Ratio TD50/ED50 (Mus musculus [4]): 2.66
- Activity (Mus musculus [5]): inactive
- Activity (Mus musculus [6]): inactive
- Activity (Mus musculus [7]): Non-toxic
- Activity (Mus musculus [8]): inactive
- Activity (Mus musculus [9]): inactive
- Activity (Rattus norvegicus [10]): Non-toxic
- Activity (Mus musculus [11]): inactive
- Activity (Rattus norvegicus [12]): Non-toxic
- Activity (Mus musculus [13]): Non-toxic
- Activity (Mus musculus [14]): Active
- Activity (Mus musculus [15]): Active
- Activity (Mus musculus [16]): Active
- ED50 (Mus musculus [17]): 80 mg/kg
- Activity (Rattus norvegicus [18]): Non-toxic
- TD50 at 1 h [19]: 213 mg/kg
- ED50 (Mus musculus [20]): > 500 mg/kg
- Activity (Rattus norvegicus [21]): Non-toxic
- Ratio TD50/ED50 (Mus musculus [22]): <0.43
- Activity (Mus musculus [23]): inactive
- Activity (Mus musculus [24]): inactive
- Activity (Rattus norvegicus [25]): inactive
- Activity (Mus musculus [26]): inactive
- Activity (Rattus norvegicus [27]): Non-toxic

Compound: CC[C@H](CO)NCc1ccc2oc3cc(OC)ccc3c(=O)c2c1
- Activity (Mus musculus [1]): Non-toxic
- Ratio TD50/ED50 (Mus musculus [28]): 2.51
- Activity (Mus musculus [2]): Non-toxic
- Activity (Mus musculus [3]): inactive
- Activity (Mus musculus [5]): inactive
- Activity (Rattus norvegicus [29]): inactive
- Activity (Mus musculus [6]): inactive
- Activity (Mus musculus [8]): inactive
- ED50 (Mus musculus [30]): 107 mg/kg
- Activity (Mus musculus [9]): inactive
- Activity (Rattus norvegicus [10]): Non-toxic
- Activity (Mus musculus [11]): inactive
- Activity (Rattus norvegicus [12]): Non-toxic
- Activity (Mus musculus [13]): Non-toxic
- Activity (Mus musculus [14]): Active
- Activity (Mus musculus [15]): Active
- Activity (Mus musculus [16]): Active
- Activity (Rattus norvegicus [18]): Non-toxic
- TD50 at 1 h [19]: 269 mg/kg
- Activity (Rattus norvegicus [31]): inactive
- Activity (Rattus norvegicus [21]): Non-toxic
- Activity (Mus musculus [32]): Non-toxic
- Ratio TD50/ED50 (Mus musculus [33]): <1.54
- Activity (Mus musculus [23]): inactive
- Activity (Rattus norvegicus [34]): inactive
- Activity (Mus musculus [26]): inactive
- ED50 (Mus musculus [35]): > 175 mg/kg
- Activity (Rattus norvegicus [27]): Non-toxic

Compound: CCC(CO)NCc1cccc2c(=O)c3ccc(OC)cc3oc12 (racemic)
- Activity (Mus musculus [1]): Non-toxic
- Activity (Mus musculus [2]): Non-toxic
- Activity (Rattus norvegicus [36]): inactive
- Activity (Rattus norvegicus [29]): inactive
- Activity (Mus musculus [6]): inactive
- Activity (Mus musculus [7]): Toxic
- Activity (Mus musculus [8]): inactive
- Activity (Mus musculus [9]): inactive
- Activity (Rattus norvegicus [10]): Non-toxic
- Activity (Mus musculus [11]): inactive
- Activity (Rattus norvegicus [12]): Non-toxic
- Activity (Mus musculus [13]): Non-toxic
- Activity (Mus musculus [15]): Active
- Activity (Mus musculus [16]): Active
- Activity (Mus musculus [37]): Toxic
- Activity (Rattus norvegicus [18]): Non-toxic
- Activity (Rattus norvegicus [31]): inactive
- Activity (Rattus norvegicus [21]): Non-toxic
- Activity (Mus musculus [32]): Toxic
- Activity (Mus musculus [23]): inactive
- Activity (Mus musculus [24]): inactive
- Activity (Rattus norvegicus [25]): inactive
- Activity (Rattus norvegicus [34]): inactive
- Activity (Mus musculus [26]): inactive
- Activity (Rattus norvegicus [27]): Non-toxic
